Key:
mushroom tyrosinase [1] = assay: Mushroom tyrosinase inhibition, monophenolase assay; type: biochemical, Agaricus bisporus (mushroom); conditions: L-tyrosine substrate; for pIC50 ±SEM Monophenolase: mushroom tyrosinase, pH 6.5
How it was run: (§1)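 Test compound came from 10 mM DMSO stocks. […] Enzyme, diluted to 500 U/mL before plating, was preincubated 15 min with test compound, then substrate was added. A490 was read every 3 min up to 30 min.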

mushroom tyrosinase [2] = assay: Mushroom tyrosinase inhibition, diphenolase assay; type: biochemical, Agaricus bisporus (mushroom); conditions: L-DOPA substrate; for % inhibition 500 μM ±SD Diphenolase: at 500 μM; for % inhibition ±SD Diphenolase: at 200 μM (asterisk)
How it was run: as §1

[3] = Radical scavenging activity, DPPH assay; conditions: at 500 μM, 30 min, 37 °C
How it was run: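 DPPH (250 μM in methanol) was mixed with an equal volume of test compound prepared at 1 mM in methanol. Reference antioxidants were run alongside, with DMSO as negative control. A515 was read after 30 min at 37 °C, in triplicate. Scavenging = 100 × (control Abs − sample Abs)/control Abs.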

[4] = Cytotoxicity against mammalian cells; type: cell-based; conditions: mouse, NCTC clone L929 murine fibroblast cells
How it was run: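 Murine NCTC fibroblasts (ATCC clone 929) were grown in RPMI-1640 with 10% FBS, counted by hemocytometer and seeded at 6 × 10^4/well. They were exposed to test compound at 200–1.5 μM for 48 h at 37 °C in humidified 5% CO2. Viability was read by MTT, and CC50 was derived by nonlinear regression.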

| pIC50 ±SEM Monophenolase (mushroom tyrosinase [1]) | % inhibition 500 μM ±SD Diphenolase (mushroom tyrosinase [2]) | Molecule | other results |
| --- | --- | --- | --- |
| 3.94 ± 0.06 | (44.2 ± 3.0%) | COc1ccc(C(=O)N2CCN(Cc3ccccc3)CC2)cc1 [Compound 1c, (4-Benzylpiperazin-1-yl)-(4-methoxyphenyl)methanone] |  |
|  |  | O=C(/C=C/c1ccc(O)c(O)c1)N1CCN(c2ccccc2)CC1 [Compound 4a, (E)-3-(3,4-Dihydroxyphenyl)-1-(4-phenylpiperazin-1-yl)prop-2-en-1-one] | radical scavenging activity (DPPH) [3]: 65.0%; CC50 at 48 h [4]: 57.2 ± 2 µM |
| 4.67 ± 0.01 | (30.5 ± 1.6%) | COc1ccc(C(=O)N2CCC(Cc3ccccc3)CC2)cc1 [Compound 5c, 4-Benzyl-1-(4-methoxybenzoyl)piperidine] |  |
| 4.99 ± 0.01 |  | COc1cc(C(=O)N2CCC(Cc3ccccc3)CC2)ccc1O [Compound 5b, (4-Benzyl-1-piperidyl)-(4-hydroxy-3-methoxy-phenyl)methanone] | % inhibition ±SD Diphenolase (mushroom tyrosinase [2]): (13.2 ± 0.8%); radical scavenging activity (DPPH) [3]: 10% |
| 4.16 ± 0.02 | (42.3 ± 3.4%) | COc1cc(/C=C/C(=O)N2CCN(Cc3ccccc3)CC2)ccc1O [Compound 3b, (2E)-1-(4-Benzylpiperazin-1-yl)-3-(4-hydroxy-3-methoxyphenyl)prop-2-en-1-one] |  |
| 4.54 ± 0.03 | (43.0 ± 2.9%) | O=C(/C=C/c1ccc(O)cc1)N1CCN(Cc2ccccc2)CC1 [Compound 3d, (E)-1-(4-Benzylpiperazin-1-yl)-3-(4-hydroxyphenyl)prop-2-en-1-one] |  |
| 4.53 ± 0.01 |  | COc1cc(/C=C/C(=O)N2CCC(Cc3ccccc3)CC2)ccc1O [Compound 6b, (E)-1-(4-Benzyl-1-piperidyl)-3-(4-hydroxy-3-methoxy-phenyl)prop-2-en-1-one] | % inhibition ±SD Diphenolase (mushroom tyrosinase [2]): (12.0 ± 1.5%); radical scavenging activity (DPPH) [3]: 28% |
| 3.86 ± 0.04 | (43.5 ± 2.3%) | COc1ccc(/C=C/C(=O)N2CCN(Cc3ccccc3)CC2)cc1 [Compound 3c, (E)-1-(4-Benzylpiperazin-1-yl)-3-(4-methoxyphenyl)prop-2-en-1-one] |  |
|  |  | O=C(/C=C/c1ccc(O)c(O)c1)N1CCN(Cc2ccccc2)CC1 [Compound 3a, (E)-1-(4-Benzylpiperazin-1-yl)-3-(3,4-dihydroxyphenyl)prop-2-en-1-one] | IC50 (mushroom tyrosinase [1]; read-out: IC50 tyrosinase inhibition, monophenolase): < 100 µM; pIC50 ±SEM Diphenolase (mushroom tyrosinase [2]; mushroom tyrosinase, pH 6.5): 4.18 ± 0.03; IC50 (mushroom tyrosinase [2]; read-out: IC50 tyrosinase inhibition, diphenolase): < 100 µM; radical scavenging activity (DPPH) [3]: 29% |
| 3.85 ± 0.03 | (24.3 ± 4.1%) | COc1cc(C(=O)N2CCN(c3ccccc3)CC2)ccc1O [Compound 2b, (4-Hydroxy-3-methoxyphenyl)-(4-phenylpiperazin-1-yl)methanone] |  |
|  |  | O=C(/C=C/c1ccc(O)cc1)N1CCC(Cc2ccccc2)CC1 [Compound 6d, (E)-1-(4-Benzyl-1-piperidyl)-3-(4-hydroxyphenyl)prop-2-en-1-one] | % inhibition ±SD Monophenolase (mushroom tyrosinase [1]; at 200 μM (asterisk)): (48.3 ± 1.1%); % inhibition ±SD Diphenolase (mushroom tyrosinase [2]): (20.3 ± 1.3%) |
| 4.42 ± 0.04 | (27.7 ± 3.0%) | O=C(c1ccc(O)c(O)c1)N1CCN(c2ccccc2)CC1 [Compound 2a, (3,4-Dihydroxyphenyl)-(4-phenylpiperazin-1-yl)methanone] |  |
| 4.00 ± 0.01 | (16.4 ± 13.0%) | O=C(O)/C=C/c1ccc(O)cc1 [pCA, p-coumaric acid, reference compound] |  |
| 4.42 ± 0.04 | (37.0 ± 2.7%) | O=C(c1ccc(O)c(O)c1)N1CCN(Cc2ccccc2)CC1 [Compound 1a, (4-Benzylpiperazin-1-yl)-(3,4-dihydroxyphenyl)methanone] |  |
| 4.49 ± 0.02 | (41.6 ± 1.2%) | COc1cc(C(=O)N2CCN(Cc3ccccc3)CC2)ccc1O [Compound 1b, (4-Benzylpiperazin-1-yl)(4-hydroxy-3-methoxyphenyl)methanone] |  |
| 4.74 ± 0.04 |  | O=C(c1ccc(O)c(O)c1)N1CCC(Cc2ccccc2)CC1 [Compound 5a, (4-Benzyl-1-piperidyl)-(3,4-dihydroxyphenyl)methanone] | % inhibition ±SD Diphenolase (mushroom tyrosinase [2]): (30.9 ± 3.9%); radical scavenging activity (DPPH) [3]: 42% |
| 3.54 ± 0.05 | (31.1 ± 5.3%) | COc1ccc(C(=O)N2CCN(c3ccccc3)CC2)cc1 [Compound 2c, (4-Methoxyphenyl)-(4-phenylpiperazin-1-yl)methanone] |  |
| 4.59 ± 0.01 |  | O=C(c1ccc(O)cc1)N1CCC(Cc2ccccc2)CC1 [Compound 5d, (4-Benzyl-1-piperidyl)-(4-hydroxyphenyl)methanone] | % inhibition ±SD Diphenolase (mushroom tyrosinase [2]): (14.7 ± 1.6%) |
| 4.85 ± 0.07 | (22.1 ± 3.1%) | (E)-1-(1-Benzylpiperidin-4-yl)-3-(4-methoxyphenyl)prop-2-en-1-one [Compound 6c] |  |
| 4.50 ± 0.04 | (51.5 ± 3.2%) | COc1cc(/C=C/C(=O)N2CCN(c3ccccc3)CC2)ccc1O [Compound 4b, (E)-3-(4-Hydroxy-3-methoxyphenyl)-1-(4-phenylpiperazin-1-yl)prop-2-en-1-one] |  |
| 4.37 ± 0.04 | (45.2 ± 7.6%) | O=C(c1ccc(Cl)cc1)N1CCN(Cc2ccccc2)CC1 [Compound 1e, 1-Benzyl-4-(4-chlorobenzoyl)piperazine] |  |
| 4.56 ± 0.01 |  | O=C(/C=C/c1ccc(O)c(O)c1)N1CCC(Cc2ccccc2)CC1 [Compound 6a, (E)-1-(4-Benzyl-1-piperidyl)-3-(3,4-dihydroxyphenyl)prop-2-en-1-one] | % inhibition ±SD Diphenolase (mushroom tyrosinase [2]): (18.5 ± 1.1%) |
| 4.11 ± 0.05 | (35.2 ± 3.3%) | O=C(c1ccc(O)cc1)N1CCN(Cc2ccccc2)CC1 [Compound 1d, (4-Benzylpiperazin-1-yl)-(4-hydroxyphenyl)methanone] |  |
